In brackets after ≈: the same amount, converted by molar mass. Activity calls are given as the source filed them. The calls are words filed in the database; no cut-off is given here.
Experiments:
[1] = Half life in Sprague-Dawley rat at 3 mg/kg, iv by HPLC/MS/MS analysis; assay type: ADME, organism-based; set-up: dose 3 mg/kg, route intravenous; conditions: in vivo
In short: (§1)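 Male Sprague-Dawley rats, n of 3, given a single 3.0 mg/kg iv dose or 6.0 mg/kg po dose. Plasma exposure was followed over time. Values are mean with standard deviation.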

[2] = Kinetic solubility of the compound at pH 6.5; assay type: physicochemical; conditions: buffer
[3] = species on record: Rattus norvegicus; conditions: Sprague-Dawley, 6 mg/kg
[4] = molecular target: T1, Gastrin/cholecystokinin type B receptor (Homo sapiens) (UniProt P32239); test: Agonist activity at CCK2 receptor by [35S]GTPgammaS binding assay; assay type: functional
T1 sequence (whole entry): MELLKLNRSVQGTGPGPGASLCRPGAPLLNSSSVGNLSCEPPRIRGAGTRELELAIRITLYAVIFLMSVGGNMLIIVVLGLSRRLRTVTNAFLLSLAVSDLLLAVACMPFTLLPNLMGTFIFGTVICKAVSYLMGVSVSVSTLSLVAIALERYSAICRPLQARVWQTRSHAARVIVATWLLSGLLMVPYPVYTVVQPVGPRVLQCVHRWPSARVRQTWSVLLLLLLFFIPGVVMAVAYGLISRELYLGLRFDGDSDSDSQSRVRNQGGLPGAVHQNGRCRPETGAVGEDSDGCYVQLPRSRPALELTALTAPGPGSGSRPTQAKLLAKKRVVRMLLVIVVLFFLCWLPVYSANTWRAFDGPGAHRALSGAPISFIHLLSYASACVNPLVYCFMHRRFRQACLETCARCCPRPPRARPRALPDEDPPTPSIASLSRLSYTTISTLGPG

[5] = system: Rattus norvegicus; test: Antiobesity activity in Sprague-Dawley rat assessed as reduction in spontaneous food intake at 6 mg/kg, po measured at 4 hrs relative to vehicle; assay type: functional; set-up: scale not given: the % may be the effect or the level left
In short: (§2)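 Rats were dosed orally at 6 mg/kg, as amorphous material unless stated or as a solid spray-dried dispersion (SDD). Spontaneous food intake was measured against vehicle at 4 h post-dose, and at 12 h where stated. Significance was P <0.05 versus vehicle unless noted.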

[6] = system: Rattus norvegicus; test: Antiobesity activity in Sprague-Dawley rat assessed as reduction in spontaneous food intake at 6 mg/kg, po administered via SDD formulation measured at 4 hrs; assay type: functional; in short: as §2
[7] = molecular target: T1, Gastrin/cholecystokinin type B receptor (Homo sapiens); test: Agonist activity at CCK2 receptor assessed as calcium mobilization by FLIPR assay; assay type: functional
[8] = molecular target: T2, Cholecystokinin receptor type A (Homo sapiens) (UniProt P32238); test: Agonist activity at human CCK1 receptor expressed in CHO cells assessed as induction of calcium release by FLIPR assay relative to CCK8; assay type: functional, cell-based
T2 sequence (whole entry): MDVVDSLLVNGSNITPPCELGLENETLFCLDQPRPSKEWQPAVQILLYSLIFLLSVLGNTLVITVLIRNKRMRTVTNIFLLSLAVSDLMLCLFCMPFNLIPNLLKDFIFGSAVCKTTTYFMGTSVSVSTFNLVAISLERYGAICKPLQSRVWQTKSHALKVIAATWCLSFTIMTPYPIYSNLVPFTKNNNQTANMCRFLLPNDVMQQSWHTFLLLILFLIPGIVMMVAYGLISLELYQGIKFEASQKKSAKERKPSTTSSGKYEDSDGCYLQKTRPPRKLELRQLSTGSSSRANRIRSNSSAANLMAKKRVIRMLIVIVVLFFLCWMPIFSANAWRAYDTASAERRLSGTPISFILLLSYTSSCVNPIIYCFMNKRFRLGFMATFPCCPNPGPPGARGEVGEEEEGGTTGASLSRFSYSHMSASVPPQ
In short: (§3)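 Calcium release was measured by FLIPR at the human CCK1 receptor. EC50 and efficacy were expressed as % agonism versus CCK-8. Values are mean ± standard error of at least three independent experiments.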

[9] = Blood clearance predicted from rat liver microsomes; conditions: whole blood
[10] = system: Rattus norvegicus; test: Antiobesity activity in Sprague-Dawley rat assessed as reduction in spontaneous food intake at 6 mg/kg, po measured at 4 hrs in presence of 20 mg/kg CCK1R antagonist lorglumide relative to vehicle; assay type: functional
[11] = AUC (0 to tlast) in Sprague-Dawley rat at 3 mg/kg, iv by HPLC/MS/MS analysis; assay type: ADME, organism-based; set-up: dose 3 mg/kg, route intravenous; conditions: plasma; in short: as §1
[12] = system: Mus musculus; test: Induction of emptying of gallbladder in C57BL/6J mouse at 6 mg/kg, po administered via SDD formulation measured at 1 hr; assay type: functional
In short: (§4)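 Mouse gallbladder emptying model. Compounds were given orally, as amorphous material unless noted or as an SDD formulation where stated. Gallbladder emptying (%) was read at 1 h after 6 mg/kg. Gallbladder refilling was assessed at 24 h.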

[13] = AUC (0 to tlast) in Sprague-Dawley rat at 6 mg/kg, po by HPLC/MS/MS analysis; assay type: ADME, organism-based; set-up: dose 6 mg/kg, route oral; conditions: plasma; in short: as §1
[14] = system: Rattus norvegicus; test: fCmax in Sprague-Dawley rat at 6 mg/kg, po by HPLC/MS/MS analysis; assay type: ADME, organism-based; set-up: dose 6 mg/kg, route oral; conditions: in vivo; in short: as §1
[15] = Plasma clearance in Sprague-Dawley rat at 3 mg/kg, iv by HPLC/MS/MS analysis; assay type: ADME, organism-based; set-up: dose 3 mg/kg, route intravenous; in short: as §1
[16] = Cmax in Sprague-Dawley rat at 6 mg/kg, po by HPLC/MS/MS analysis; assay type: ADME, organism-based; set-up: dose 6 mg/kg, route oral; conditions: in vivo; in short: as §1
[17] = Volume of distribution at steady state in Sprague-Dawley rat at 3 mg/kg, iv by HPLC/MS/MS analysis; assay type: ADME, organism-based; set-up: dose 3 mg/kg, route intravenous; conditions: in vivo, read-out: Vdss; in short: as §1
[18] = system: Rattus norvegicus; test: Tmax in Sprague-Dawley rat at 6 mg/kg, po by HPLC/MS/MS analysis; assay type: ADME, organism-based; set-up: dose 6 mg/kg, route oral; conditions: in vivo; in short: as §1
[19] = Oral bioavailability in Sprague-Dawley rat at 6 mg/kg by HPLC/MS/MS analysis; assay type: ADME, organism-based; conditions: in vivo; in short: as §1
[20] = system: Rattus norvegicus; test: Biliary clearance in Sprague-Dawley rat at 3 mg/kg, iv by HPLC/MS/MS analysis; assay type: ADME, organism-based; set-up: dose 3 mg/kg, route intravenous; conditions: in vivo
[21] = Lipophilicity, log D of the compound at pH 7.4; assay type: physicochemical; conditions: buffer
[22] = Intrinsic clearance in human liver microsomes; assay type: ADME, Microsome
[23] = system: Mus musculus; test: Induction of emptying of gallbladder in C57BL/6J mouse at 6 mg/kg, po measured at 24 hrs; assay type: functional
In short: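 Mice dosed orally; compound given as amorphous solid unless noted, with one analog in spray-dried dispersion formulation. Read-out is % gallbladder emptying after dosing.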

[24] = system: Rattus norvegicus; test: Antiobesity activity in Sprague-Dawley rat assessed as reduction in spontaneous food intake at 6 mg/kg, po measured at 4 hrs; assay type: functional; in short: as §2
[25] = system: Mus musculus; test: Induction of emptying of gallbladder in C57BL/6J mouse at 6 mg/kg, po measured at 1 hr; assay type: functional; in short: as §4
[26] = molecular target: T3, Cholecystokinin receptor type A (Rattus norvegicus, UniProt P30551); test: Displacement of [125I]CCK8 from rat CCK1 receptor expressed in CHO cells; assay type: cell-based
T3 sequence (P30551 whole entry): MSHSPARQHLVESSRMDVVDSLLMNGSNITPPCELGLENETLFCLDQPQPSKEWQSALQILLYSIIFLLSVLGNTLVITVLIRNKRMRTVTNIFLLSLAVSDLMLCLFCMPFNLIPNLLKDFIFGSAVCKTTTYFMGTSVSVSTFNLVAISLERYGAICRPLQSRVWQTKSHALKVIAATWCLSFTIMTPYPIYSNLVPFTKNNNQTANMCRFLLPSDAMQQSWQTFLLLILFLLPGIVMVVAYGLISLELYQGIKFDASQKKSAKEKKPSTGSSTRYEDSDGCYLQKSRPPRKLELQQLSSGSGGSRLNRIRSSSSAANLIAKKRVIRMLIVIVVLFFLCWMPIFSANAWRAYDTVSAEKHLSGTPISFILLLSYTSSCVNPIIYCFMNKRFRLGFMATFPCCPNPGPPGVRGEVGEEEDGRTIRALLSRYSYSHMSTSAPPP
In short: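 Binding IC50 at the rat CCK1 receptor. Values are mean ± standard error of at least two independent experiments.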

[27] = molecular target: T3, Cholecystokinin receptor type A; test: Agonist activity at rat CCK1 receptor expressed in CHO cells assessed as induction of calcium release by FLIPR assay; assay type: functional, cell-based
In short: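 Calcium release was measured by FLIPR at the rat CCK1 receptor to give EC50. Values are mean ± standard error of at least two independent experiments.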

[28] = molecular target: T4, Cholecystokinin receptor type A (Homo sapiens, UniProt P32238); test: Displacement of [125I]CCK8 from human CCK1 receptor expressed in CHO cells; assay type: cell-based
T4 sequence (P32238 whole entry): T2 sequence (whole entry)
In short: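 Binding IC50 at the human CCK1 receptor. Values are mean ± standard error of at least three independent experiments.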

[29] = molecular target: T4, Cholecystokinin receptor type A; test: Agonist activity at human CCK1 receptor expressed in CHO cells assessed as induction of calcium release by FLIPR assay; assay type: functional, cell-based; in short: as §3
[30] = Biliary clearance in Sprague-Dawley rat assessed as parent compound excretion into bile at 3 mg/kg, iv by HPLC/MS/MS analysis; assay type: ADME, organism-based; set-up: dose 3 mg/kg, route intravenous; conditions: read-out: Activity

Structure (SMILES) | solubility kinetic [2] [µM] | Activity [4] | Activity [7] | Activity [8] [%] | CLint scaled [22] [mL/min/kg] | inhibition in vivo at 6 mg/kg [24] [%] | Activity [25] [%] | IC50 [26] [nM] | EC50 [27] [nM] | IC50 [28] [nM] | EC50 [29] [nM] | logD ([21]; read-out: logD) | other results
CC(C)N(Cc1ccccc1)C(=O)CN1C(=O)[C@@H](Cc2c[nH]c3ccccc23)c2nnc(-c3ccccc3)n2-c2ccccc21 [CE-326597] | 0.94 (≈ 0.559 µg/mL) | inactive | inactive | 53 | 199 | – | – | – | – | – | – | – | half-life [1]: 1.37 h; inhibition [3]: Active; Activity [5]: -56%; inhibition in vivo at 6 mg/kg [6]: 56%; clearance [9]: 47 mL/min/kg; inhibition (INH) [10]: 2.4%; AUC(0-t) [11]: 1190 ng·h/mL; Activity [12]: 91%; AUC(0-t) [13]: 42.5 ng·h/mL; fCmax [14]: 0.98 nM; clearance [15]: 41.7 mL/min/kg; Cmax [16]: 14.6 ng/mL; Vd [17]: 3.7 L/kg; Tmax [18]: 1.33 h; bioavailability [19]: 1%; CL_biliary [20]: 0.0277 mL/min/kg; logD [21]: 3.39
CC(C)N(C(=O)CN1C(=O)[C@H](NC(=O)Nc2cccc(C(=O)O)c2)C(=O)N(c2ccccc2)c2ccccc21)c1ccccc1 | 499 (≈ 302 µg/mL) | – | – | 62.8 | < 8 | 52 | 82 | 52.6 | 63.8 | 131 | 283 | 1.09 | Activity [23]: 91.4%; dose excreted [30]: 65%
CC(C)N(Cc1ccccc1)C(=O)CN1C(=O)C(Cc2n[nH]c3ccccc23)c2nnc(-c3ccccc3)n2-c2ccccc21 (stereo unspecified) | 2.26 (≈ 1.35 µg/mL) | inactive | inactive | 72.3 | 39.5 | 43 | 86.3 | 21 | 481 | 48.5 | 522 | 3.16 | –
